Bounds are passed on as bounds.

The subject of one assay is YUC monooxygenase. Conditions: YUC monooxygenase inhibitors; cited from earlier work.
In a further assay the test system is AtGH3.11/JAR1. The note with it: cited from earlier work.
The next assay has as its system endogenous IAA. The note with it: within 30 min; cited from earlier work.
Another assay has as its system Physcomitrium patens. Briefly: Moss GH3::GUS reporter line phenotype. Format: in vivo. The note with it: 10 μM, 15 d. The method, boiled down: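 P. patens GH3::GUS reporter colonies cultured 15 d on BCDATG medium (0.8% agar) with or without 10 µM test compound and 10 µM IAA. GUS visualised histochemically with X-Gluc; ectopic leafy-like primordia scored.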
Assay [1] deals with Rice (Oryza sativa cv. Nipponbare) seedlings. Briefly: Rice seedling primary root and mesocotyl assays. Format: in vivo. An outline of the steps:
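Rice cv. Nipponbare seeds sterilised 20 min in 6% hypochlorite, rinsed, then germinated 2 d in sterile water at 28 °C in the dark. Mesocotyl: seedlings submerged 5 d in water with chemicals. Root: seedlings grown on 0.6% water agar with chemicals (n = 11). Both at 25 °C, 18 h light/6 h dark.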

Assay [2] concerns Arabidopsis mutants tir1-1 afb2-1, axr1-3, sav3-2, yucQ. Briefly: Lateral root formation in auxin signaling and biosynthesis mutants. Format: in vivo, Arabidopsis thaliana. An outline of the steps:
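Signalling and biosynthesis mutant seedlings, 4 d old, incubated with test compound for 3 more days. sav3-2 co-treated with 1 µM yucasinDF; yucQ co-treated with 1 µM kynurenine. Read-out was lateral root formation.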

Assay [3] concerns AtGH3.3, IAA19, YUC6 expression. Briefly: qRT-PCR of auxin-related genes in Arabidopsis. The format is in vivo. Conditions: after 60 min of treatment. The method, boiled down:
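Seedlings from vertical GM plates moved to liquid GM for 24 h, then harvested at intervals (10–60 min) after test compound was added. SYBR qRT-PCR: 95 °C 20 s, then 40 cycles of 95 °C 3 s and 60 °C 30 s. ΔΔCt normalised to UBQ10; n = 4, Tukey HSD vs mock.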

In a further assay the target is AtTIR1–IAA7 peptide (Arabidopsis thaliana, UniProt Q570C0). Briefly: SPR analysis of auxin-induced TIR1-IAA7 degron peptide interaction. The format is binding.
The target of the next assay is AtAFB5–IAA7 (Arabidopsis thaliana, UniProt Q9LTX2). Briefly: SPR analysis of auxin-induced AFB5-IAA7 degron peptide interaction. Format: binding.
In assay [4] the test system is Arabidopsis thaliana seedlings. Briefly: Primary and lateral root growth of Arabidopsis seedlings. The note with it: IAA at 0.05 µM. Format: in vivo. An outline of the steps:
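Primary root: seedlings grown vertically 6–8 d at 24 °C, continuous light, on GM plates with test compound (5 µM estradiol added for inducible lines); length recorded from photographs. Lateral root: seedlings grown vertically 6 d, moved to horizontal GM plates (2 g/L gellan gum) with chemicals for 2 d at 24 °C; lateral roots counted and primary root length measured.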

For assay [5], the system named is DII-VENUS fusion reporter protein. The note with it: IAA application; cited from earlier work.
A further assay relates to auxin-conjugating GH3s. Conditions: competitive inhibitor; cited from earlier work.
A further assay relates to TAA1. The note with it: cited from earlier work.

AtTIR1–IAA7 peptide, sequence (Q570C0 whole entry, other chains not shown): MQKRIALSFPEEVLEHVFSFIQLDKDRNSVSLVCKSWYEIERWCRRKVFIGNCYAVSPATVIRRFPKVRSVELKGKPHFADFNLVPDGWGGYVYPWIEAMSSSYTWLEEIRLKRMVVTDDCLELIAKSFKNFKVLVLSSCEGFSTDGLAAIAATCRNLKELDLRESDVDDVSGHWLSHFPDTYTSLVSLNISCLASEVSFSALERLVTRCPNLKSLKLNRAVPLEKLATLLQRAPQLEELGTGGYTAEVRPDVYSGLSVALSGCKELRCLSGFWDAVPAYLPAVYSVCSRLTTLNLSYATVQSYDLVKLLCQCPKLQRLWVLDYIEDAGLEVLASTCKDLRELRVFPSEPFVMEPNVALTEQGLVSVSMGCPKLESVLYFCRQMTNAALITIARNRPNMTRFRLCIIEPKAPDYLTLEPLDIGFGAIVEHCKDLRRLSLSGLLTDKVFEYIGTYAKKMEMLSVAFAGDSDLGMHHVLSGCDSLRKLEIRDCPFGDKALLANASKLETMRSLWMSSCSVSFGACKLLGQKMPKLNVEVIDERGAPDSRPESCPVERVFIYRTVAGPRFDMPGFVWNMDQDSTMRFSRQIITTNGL
AtTIR1–IAA7 peptide, sequence (Q39255 whole entry partner, other chains not shown): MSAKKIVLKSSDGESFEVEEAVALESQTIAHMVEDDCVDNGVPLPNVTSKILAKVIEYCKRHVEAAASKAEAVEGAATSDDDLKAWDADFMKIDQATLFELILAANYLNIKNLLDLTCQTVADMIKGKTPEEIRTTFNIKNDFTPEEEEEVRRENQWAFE
AtAFB5–IAA7, sequence (Q9LTX2 whole entry, other chains not shown): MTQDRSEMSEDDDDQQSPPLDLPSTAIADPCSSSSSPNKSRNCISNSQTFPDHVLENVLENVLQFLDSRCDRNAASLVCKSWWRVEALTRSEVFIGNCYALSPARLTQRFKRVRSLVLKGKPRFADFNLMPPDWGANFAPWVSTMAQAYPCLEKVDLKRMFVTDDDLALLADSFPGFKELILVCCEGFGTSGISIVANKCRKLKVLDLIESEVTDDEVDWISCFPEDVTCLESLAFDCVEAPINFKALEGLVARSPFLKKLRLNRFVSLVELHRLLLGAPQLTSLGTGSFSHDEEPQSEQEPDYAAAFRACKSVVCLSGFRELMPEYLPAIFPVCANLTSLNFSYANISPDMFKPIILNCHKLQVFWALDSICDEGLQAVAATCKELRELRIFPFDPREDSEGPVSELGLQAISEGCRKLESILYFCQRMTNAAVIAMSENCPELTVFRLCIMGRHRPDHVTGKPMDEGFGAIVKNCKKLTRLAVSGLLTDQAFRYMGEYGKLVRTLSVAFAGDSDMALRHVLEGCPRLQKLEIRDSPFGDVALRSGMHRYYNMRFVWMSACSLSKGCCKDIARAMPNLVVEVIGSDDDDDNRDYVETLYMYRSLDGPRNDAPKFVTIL
AtAFB5–IAA7, sequence (Q39255 whole entry partner, other chains not shown): as the sequence (Q39255 whole entry partner, other chains not shown) above

As to `OB(O)c1ccc(Oc2ccccc2)cc1` [PPBo], in the assay with YUC monooxygenase, the IAA production entry is on record as “block IAA production”.
Take `COCCC(=O)N1C[C@@H]2C[C@H](C1)c1ccc(NC(=O)c3ccc(-c4ccccc4)cc3)c(=O)n1C2` [jarin-1]: the “inhibition of AtGH3.11/JAR1” value in the assay with AtGH3.11/JAR1 is given as “selectively inhibits”.
`S=c1nc(-c2ccc(Cl)cc2)[nH][nH]1` [yucasin]: in the assay with endogenous IAA, the “endogenous IAA level” value is “decreased the endogenous IAA to almost basal level”.
For `O=C(O)Cc1c[nH]c2ccccc12` [IAA, indole-3-acetic acid], the “ectopic formation of leafy-like primordia” value in the assay on Physcomitrium patens is “has not been induced”. For the same compound, the “mesocotyl elongation in rice” value in [1] (aerial part of rice seedlings) is recorded as “promoted mesocotyl elongation”. Also, in assay [1] (rice roots), the “primary root elongation in rice” value is “suppressed primary root elongation”. For the same compound, the “lateral root formation in sav3-2 and yuc Q mutants” value in assay [2] (auxin biosynthesis mutants) is recorded as “induced by IAA to a similar extent as WT plants”. Further, the “lateral root formation in tir1-1 afb2-1 and axr1-3 mutants” value in assay [2] (auxin signaling mutants) was “showed resistance”. For the same compound, the “expression of auxin biosynthesis gene YUC6” value in assay [3] is “down-regulated”. Moreover, the “effect on TIR1–IAA7 peptide association and dissociation” value at AtTIR1–IAA7 peptide was “promotes interaction”. Besides, the “effect on AFB5–IAA7 peptide association and dissociation” value on AtAFB5–IAA7 is given as “promotes interaction”. The “lateral root formation in WT roots” value in [4] is listed as “promoted lateral root formation”. In [5], the “time to decomposition of DII-VENUS after application” value is on record as not above 10 min.
Regarding `Nc1ncnc2c1ncn2[C@@H]1O[C@H](COP(=O)(O)OCCc2c[nH]c3ccccc23)[C@@H](O)[C@H]1O` [AEIP, Adenosine-5-[2-(1H-indol-3-yl)ethyl]phosphate], in the assay with auxin-conjugating GH3s, the “in vitro activity against auxin-conjugating GH3s” value was “micromolar range”.
As to `Nc1ccccc1C(=O)C[C@H](N)C(=O)O` [L-kynurenine], the “inhibition of TAA1” value in the assay on TAA1 is on record as “competitively inhibit”.

Source of the values: publication PMC9371723 (Proceedings of the National Academy of Sciences of the …, 2022).
